According to ChEMBL document CHEMBL4431317, “Allosteric Inhibition of SHP2: Identification of a Potent, Selective, and Orally Efficacious Phosphatase Inhibitor” (J Med Chem, 2016):
Active and inactive are the calls of the source. No cut-off for these calls is given here.

What was measured:
[1] = target: T1, Tyrosine-protein phosphatase non-receptor type 11 (Homo sapiens, UniProt Q06124); test: Inhibition of human 6his-tagged SHP2 (2 to 593 residues) expressed in Escherichia coli BL21 Star (DE3) cells preincubated with IRS1_pY1172(dPEG8)pY1222 for 30 to 60 mins followed by addition of DiFMUP measured after 30 mins by fluorescence analysis
T1 sequence (Q06124 whole entry): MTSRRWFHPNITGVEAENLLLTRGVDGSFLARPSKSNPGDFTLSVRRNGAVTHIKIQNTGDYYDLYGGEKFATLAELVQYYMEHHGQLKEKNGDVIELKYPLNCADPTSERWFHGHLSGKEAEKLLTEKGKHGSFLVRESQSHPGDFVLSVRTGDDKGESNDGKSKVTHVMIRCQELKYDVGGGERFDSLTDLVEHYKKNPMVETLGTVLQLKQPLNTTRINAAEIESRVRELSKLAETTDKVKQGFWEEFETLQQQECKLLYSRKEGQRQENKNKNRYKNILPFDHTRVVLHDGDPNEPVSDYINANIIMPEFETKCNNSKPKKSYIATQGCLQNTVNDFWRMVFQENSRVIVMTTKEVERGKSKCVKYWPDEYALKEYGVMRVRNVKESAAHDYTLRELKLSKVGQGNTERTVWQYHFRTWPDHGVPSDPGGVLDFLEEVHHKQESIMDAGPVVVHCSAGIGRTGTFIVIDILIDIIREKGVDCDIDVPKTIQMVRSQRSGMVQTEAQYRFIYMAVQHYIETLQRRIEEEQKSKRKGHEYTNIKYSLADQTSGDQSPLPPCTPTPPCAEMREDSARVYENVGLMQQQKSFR

[2] = target: T1, Tyrosine-protein phosphatase non-receptor type 11; test: Inhibition of human SHP2 PTP domain (237 to 529 residues) by fluorescence analysis
[3] = target: T2, Tyrosine-protein phosphatase non-receptor type 11 (Homo sapiens) (UniProt Q06124); test: Inhibition of human 6his-tagged SHP2 (1 to 525 residues) expressed in Escherichia coli BL21 Star (DE3) cells assessed as change in melting temperature at 100 uM by SYPRO orange dye based differential scanning fluorometry
T2 sequence (whole entry): T1 sequence (Q06124 whole entry)
Outline: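 Thermal shift with SHP2 1-525 construct at 100 µg/mL, 5× SYPRO Orange, 100 mM Bis-Tris pH 6.5, 100 mM NaCl, 0.25 mM TCEP, 5% DMSO; compound at 100 µM final. Ramp 25–75 °C in 0.5 °C steps, ex 465/em 580 nm. Tm as transition midpoint by semi-parametric fit; ΔTm against mean of 32 DMSO-only apo controls per plate.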

KYSE-520 cell line [4] = test: Antitumor activity against human KYSE520 cells xenografted in immunocompromised nude mouse assessed as tumor stasis at 80 mg/kg administered qd through oral gavage relative to vehicle control; assay type: functional, organism-based
Outline: (§1)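 Female nude mice inoculated subcutaneously with 3 x 10^6 parental KYSE-520 cells in 50% phenol red-free matrigel in HBSS. Tumors calipered twice weekly in two dimensions. At roughly 200 mm3, mice randomized to vehicle, test compound (10, 30 or 100 mg/kg qd) or erlotinib (80 mg/kg qd), all by oral gavage. Growth compared with vehicle group.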

[5] = Solubility of the compound at pH 6.8; assay type: physicochemical; settings: buffer
Mus musculus = test: In vivo inhibition of ERK phosphorylation in human KYSE520 cells xenografted in immunocompromised nude mouse at 30 and 100 mg/kg administered qd through oral gavage; assay type: functional, organism-based; settings: in the assay text read “administered as a single dose through” for “administered qd through”
Outline: (§2)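 Female nude mice bearing subcutaneous KYSE-520 xenografts (3 x 10^6 cells in 50% matrigel/HBSS) received a single oral gavage dose of vehicle or compound (30 or 100 mg/kg) once tumors reached roughly 500 mm3. Euthanized at set time points; plasma harvested for drug levels and xenograft fragments for p-ERK.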

KYSE-520 cell line [6] = test: Antitumor activity against human KYSE520 cells xenografted in immunocompromised nude mouse assessed as tumor growth inhibition at 10 mg/kg administered qd through oral gavage relative to vehicle control; assay type: functional; outline: as §1
[7] = AUC in C57BL/6 mouse at 5 mg/kg, po by LC-MS/MS analysis; assay type: ADME, organism-based; settings: in vivo
Outline: (§3)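 Male C57BL/6 mice dosed orally at 5 mg/kg. Whole blood taken by tail transection at 0.25, 0.5, 1, 2, 4 and 7 h into EDTA. Plasma stored at -20 °C, precipitated with acetonitrile containing internal standard. PK parameters from noncompartmental analysis; AUClast by linear trapezoidal rule. %F = (AUCinf,po/AUCinf,iv)×(Dose iv/Dose po), with IV reference at 1 mg/kg via tail vein. Results given as mean.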

KYSE-520 cell line [8] = test: Antitumor activity against human KYSE520 cells xenografted in immunocompromised nude mouse assessed as tumor growth at 100 mg/kg administered qd through oral gavage relative to vehicle control; assay type: functional; outline: as §1
[9] = Oral bioavailability in C57BL/6 mouse at 5 mg/kg by LC-MS/MS analysis; assay type: ADME, organism-based; settings: in vivo; outline: as §3
[10] = Drug uptake in plasma of immunocompromised nude mouse xenografted with human KYSE520 cells administered qd via oral gavage; assay type: ADME; settings: in the assay text read “administered as a single dose via” for “administered qd via”; outline: as §2
KYSE-520 cell line [11] = test: Antitumor activity against human KYSE520 cells xenografted in immunocompromised nude mouse assessed as tumor growth inhibition at 30 mg/kg administered qd through oral gavage relative to vehicle control; assay type: functional; outline: as §1
[12] = Apparent permeability across apical to basolateral side in human Caco2 cells; assay type: ADME, cell-based; settings: Caco-2

Cc1cccc(-c2cnc(N3C[C@@H](C)N[C@@H](C)C3)nc2N)c1C
IC50 [1]: > 100 µM

C[C@@H]1CN(c2ncc(-c3cccc(Cl)c3Cl)c(N)n2)C[C@H](C)N1
IC50 [2]: > 100 µM | ΔTm [3]: 3 to 3.02 °C

Nc1nc(N2CCC(N)CC2)ncc1-c1cccc(Cl)c1Cl
IC50 [1]: 1.3 µM

CN(C)C1CCN(c2ncc(-c3cccc(Cl)c3Cl)c(N)n2)CC1
IC50 [1]: 6.5 µM

CNc1nc(N2CCC(C)(N)CC2)cnc1-c1cccc(Cl)c1Cl
IC50 [1]: 22 µM

C#Cc1cccc(Nc2ncnc3cc(OCCOC)c(OCCOC)cc23)c1
Activity (KYSE-520 cell line [4]): Active

CC1(N)CCN(c2cnc(-c3cccc(Cl)c3Cl)c(N)n2)CC1
solubility [5]: > 500 µM | inhibition (Mus musculus): Active | TGI (KYSE-520 cell line [6]): 19% | AUC [7]: 565 µM·h | T/C (KYSE-520 cell line [8]): 3% | bioavailability [9]: 46% | Drug uptake [10]: Dose-dependent effect | TGI (KYSE-520 cell line [11]): 61% | Papp A→B [12]: 13.2 ×10⁻⁶ cm/s

C[C@@H]1CN(c2ncc(-c3ccc(Cl)c(Cl)c3)c(N)n2)C[C@H](C)N1
IC50 [1]: 54 µM

C[C@@H]1CN(c2ncc(-c3cccc(Cl)c3)c(N)n2)C[C@H](C)N1
IC50 [1]: 99 µM
